This note sets out measurements from ChEMBL document CHEMBL1138119, “Extremely potent orally active benzo[g]quinoline analogue of the dopaminergic prodrug: 1-propyl-trans-2,3,4,4a,5,7,8,9,10,10a-decahydro-1H-benzo-[g]quinolin-6-one [corrected]” (2006).

SMILES strings stand for the structures. Active and inactive are the calls of the source. The rule behind the calls is not given here.

The target of experiment [1] is D(1A) dopamine receptor (Rattus norvegicus) (UniProt P18901). The experiment in a line: Displacement of [3H]SCH-23390 from dopamine D1 receptor in rat corpus striatum membrane at 100nM. In kind it is cell membranes. In general terms: Displacement assays read how much labelled ligand stays bound in the presence of the test substance.
Experiment [2] deals with D(2) dopamine receptor (Rattus norvegicus) (UniProt P61169). The experiment in a line: Displacement of [3H]spiperone from dopamine D2 receptor in rat corpus striatum membrane at 100nM. It is filed as cell membranes. The method in brief:
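Inhibition of [3H]spiperone binding (0.50 nM; Kd 0.20 nM) to dopamine receptors in rat corpus striatum membranes, in vitro. Displacement was measured at a single fixed test concentration.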

Experiment [3] has as its target D(3) dopamine receptor (Homo sapiens) (UniProt P35462). The experiment in a line: Displacement of [3H]spiperone from human dopamine D3 receptor expressed in CHO cells at 50nM. In kind it is cell-based. The method in brief:
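CHO membranes with cloned human D3 (26 µg protein) in 25 mM Tris-HCl pH 7.4, 6.0 mM MgCl2, 1.0 mM EDTA. […] Incubated 60 min at 25 °C, filtered on PEI-treated GF/C, and counted by scintillation. Measured at a single test concentration.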

Experiment [4] concerns the target T1, D(4) dopamine receptor (Homo sapiens) (UniProt P21917).
T1 sequence (whole entry): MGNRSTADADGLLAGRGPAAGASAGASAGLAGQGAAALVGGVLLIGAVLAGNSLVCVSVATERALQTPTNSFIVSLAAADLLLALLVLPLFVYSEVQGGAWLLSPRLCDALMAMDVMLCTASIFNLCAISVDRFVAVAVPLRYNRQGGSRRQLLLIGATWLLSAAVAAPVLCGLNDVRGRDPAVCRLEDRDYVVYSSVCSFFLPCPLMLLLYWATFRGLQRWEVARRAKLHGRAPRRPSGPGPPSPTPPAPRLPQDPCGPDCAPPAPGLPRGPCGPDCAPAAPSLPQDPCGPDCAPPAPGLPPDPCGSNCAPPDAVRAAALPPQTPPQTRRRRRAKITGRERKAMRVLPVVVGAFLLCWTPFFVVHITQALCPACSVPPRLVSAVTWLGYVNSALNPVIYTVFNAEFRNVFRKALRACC
The experiment in a line: Displacement of [3H]nemonapride from human dopamine D4 receptor at 50nM. A digest of the protocol:
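Inhibition of [3H]nemonapride binding (0.50 nM; Kd 0.20 nM) to cloned human D4 receptors, in vitro. Displacement was measured at a single fixed test concentration.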

The test system of experiment [5] is Rattus norvegicus. The experiment in a line: Effect on striatal dopamine release in rat at 1umol/kg, sc. In kind it is functional, organism-based. A digest of the protocol:
(§1)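 Striatal microdialysis in freely moving rats, done by a previously described procedure. Doses were given sc or po. Dopamine levels are expressed relative to basal dopamine levels, as mean (SEM) from four rats.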

Experiment [6] deals with Rattus norvegicus. The experiment in a line: Decrease in striatal dopamine levels in rat at 1 nmol/kg, sc. It is filed as functional. Further details: scale not given: the % may be the effect or the level left. The method in brief: as §1
The subject of experiment [7] is Rattus norvegicus. The experiment in a line: Decrease in striatal dopamine levels in rat at 3 nmol/kg, sc. In kind it is functional. Details: scale not given: the % may be the effect or the level left. The method in brief: as §1
Experiment [8] has as its system Rattus norvegicus. The experiment in a line: Decrease in striatal dopamine levels in rat at 10 nmol/kg, sc. It is filed as functional. Details: scale not given: the % may be the effect or the level left. A digest of the protocol: as §1
Experiment [9] deals with Rattus norvegicus. The experiment in a line: Decrease in striatal dopamine levels in rat at 3 nmol/kg, po. Further details: scale not given: the % may be the effect or the level left. In kind it is functional. The method in brief: as §1
In experiment [10] the test system is Rattus norvegicus. The experiment in a line: Decrease in striatal dopamine levels in rat at 10 nmol/kg, po. It is filed as functional. Details: scale not given: the % may be the effect or the level left. A digest of the protocol:
as §1

Sequence of D(3) dopamine receptor (Homo sapiens) (P35462 whole entry): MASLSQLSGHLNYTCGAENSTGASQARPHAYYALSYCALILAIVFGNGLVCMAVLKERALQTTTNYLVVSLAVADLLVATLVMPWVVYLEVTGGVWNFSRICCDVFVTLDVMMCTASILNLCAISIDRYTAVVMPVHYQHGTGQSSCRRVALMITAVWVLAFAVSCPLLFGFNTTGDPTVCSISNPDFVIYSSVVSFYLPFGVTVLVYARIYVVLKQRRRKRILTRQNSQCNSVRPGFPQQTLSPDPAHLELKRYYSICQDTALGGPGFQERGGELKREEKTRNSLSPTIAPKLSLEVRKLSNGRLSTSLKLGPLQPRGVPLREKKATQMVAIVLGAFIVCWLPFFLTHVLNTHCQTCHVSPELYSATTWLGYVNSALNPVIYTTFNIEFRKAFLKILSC
Sequence of D(2) dopamine receptor (Rattus norvegicus) (P61169 whole entry): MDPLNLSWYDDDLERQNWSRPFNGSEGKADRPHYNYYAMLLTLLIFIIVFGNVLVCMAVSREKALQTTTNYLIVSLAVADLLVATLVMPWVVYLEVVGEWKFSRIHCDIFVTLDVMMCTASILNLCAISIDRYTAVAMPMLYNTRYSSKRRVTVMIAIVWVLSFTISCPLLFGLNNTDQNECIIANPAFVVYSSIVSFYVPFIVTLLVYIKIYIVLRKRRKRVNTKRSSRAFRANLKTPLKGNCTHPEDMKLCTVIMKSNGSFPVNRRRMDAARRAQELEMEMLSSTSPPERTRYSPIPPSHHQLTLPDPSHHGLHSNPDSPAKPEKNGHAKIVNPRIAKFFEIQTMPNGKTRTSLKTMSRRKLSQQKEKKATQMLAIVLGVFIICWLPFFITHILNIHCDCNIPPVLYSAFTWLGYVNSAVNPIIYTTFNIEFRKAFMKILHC
Sequence of D(1A) dopamine receptor (Rattus norvegicus) (P18901 whole entry): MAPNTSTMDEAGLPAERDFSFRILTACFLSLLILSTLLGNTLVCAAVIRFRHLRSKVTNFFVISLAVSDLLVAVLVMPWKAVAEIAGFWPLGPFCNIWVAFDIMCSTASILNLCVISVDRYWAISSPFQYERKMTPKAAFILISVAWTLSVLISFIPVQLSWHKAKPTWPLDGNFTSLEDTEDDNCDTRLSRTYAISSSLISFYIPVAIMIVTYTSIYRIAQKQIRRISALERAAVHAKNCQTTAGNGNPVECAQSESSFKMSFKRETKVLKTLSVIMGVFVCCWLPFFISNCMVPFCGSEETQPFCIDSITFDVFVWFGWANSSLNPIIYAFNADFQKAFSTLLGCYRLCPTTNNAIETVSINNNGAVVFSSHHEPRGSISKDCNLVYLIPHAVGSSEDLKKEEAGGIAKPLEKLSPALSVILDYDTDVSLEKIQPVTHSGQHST

Turning to `CCCN1CCCC2CC3=C(CCCC3=O)CC21` (single isomer, unassigned; (+)), the Activity was 7% in [1], 3% in experiment [2], 28% in [3] and -19% in [4]. Besides, the result in experiment [5] was inactive.
For `CCCN1CCCC2CC3=C(CCCC3=O)CC21` (single isomer, unassigned; (-)) [listing 1 of 2 here], the Activity in experiment [6] is reported as 20%; in [7], 20%; in [8], 20%; in [9] it was 45%; in experiment [10] it was 60%.
For `CCCN1CCCC2CC3=C(CCCC3=O)CC21` (single isomer, unassigned; (-)) [listing 2 of 2 here], the Activity was -1% in experiment [1], 15% in experiment [2], 23% in experiment [3] and -4% in experiment [4].
